Source: ChEMBL document CHEMBL2146360, “Selection, synthesis, and anti-inflammatory evaluation of the arylidene malonate derivatives as TLR4 signaling inhibitors” (Bioorg Med Chem, 2012)
Active and inactive are the calls of the source. No cut-off for these calls is given here.

Legend:
Assay type in all cases: cell-based
Toll-like receptor 4 [1] = molecular target: T1, Toll-like receptor 4 (Mus musculus, UniProt Q9QUK6); assay: Inhibition of TLR4 in LPS-stimulated mouse RAW264.7 cells assessed as reduction of NO production after 24 hrs
T1 sequence (Q9QUK6 whole entry): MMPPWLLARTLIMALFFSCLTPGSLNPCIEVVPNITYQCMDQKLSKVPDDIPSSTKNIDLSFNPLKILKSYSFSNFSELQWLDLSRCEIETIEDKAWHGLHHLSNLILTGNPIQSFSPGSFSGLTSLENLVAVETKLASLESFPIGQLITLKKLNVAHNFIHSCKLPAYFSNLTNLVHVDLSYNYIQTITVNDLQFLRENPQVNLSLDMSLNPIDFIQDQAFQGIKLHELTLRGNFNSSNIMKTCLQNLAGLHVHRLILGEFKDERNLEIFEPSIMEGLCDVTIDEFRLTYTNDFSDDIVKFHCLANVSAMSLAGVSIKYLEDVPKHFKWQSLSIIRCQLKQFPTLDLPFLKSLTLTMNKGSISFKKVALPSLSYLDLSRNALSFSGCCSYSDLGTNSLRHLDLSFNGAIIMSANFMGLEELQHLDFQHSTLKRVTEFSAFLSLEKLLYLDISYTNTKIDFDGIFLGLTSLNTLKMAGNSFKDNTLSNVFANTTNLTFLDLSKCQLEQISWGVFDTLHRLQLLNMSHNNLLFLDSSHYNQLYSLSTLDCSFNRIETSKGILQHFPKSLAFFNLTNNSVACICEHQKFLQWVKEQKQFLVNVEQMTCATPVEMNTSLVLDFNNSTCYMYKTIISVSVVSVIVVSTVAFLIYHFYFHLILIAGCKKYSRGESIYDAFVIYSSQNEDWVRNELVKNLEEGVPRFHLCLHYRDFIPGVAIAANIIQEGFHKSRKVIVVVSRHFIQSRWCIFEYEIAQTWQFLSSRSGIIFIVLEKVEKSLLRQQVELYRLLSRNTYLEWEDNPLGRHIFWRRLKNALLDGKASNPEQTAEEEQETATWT
In short: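 RAW 264.7 cells at 7.5×10^4/well were incubated 24 h, moved to fresh RPMI 1640, treated with vehicle or compound, and stimulated with LPS 20 ng/mL for 24 h. Nitrite in the medium was reacted with 2,3-diaminonaphthalene (0.05 mg/mL in 0.62 M HCl) for 15 min in the dark, NaOH was added, and […] was read at 450 nm.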

[2] = molecular target: TLR7 and TLR8 (Mus musculus) (UniProt P58681+P58682); assay: Inhibition of TLR7/TLR8 in R848-stimulated mouse RAW264.7 cells at 0.6 uM after 24 hrs
In short: (§1)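 RAW 264.7 cells were stimulated with the TLR-selective ligand named in the line, in the presence or absence of compound (0.6 μM). NO was then measured by the nitrite protocol: 7.5×10^4 cells/well, RPMI 1640, 24 h. 2,3-diaminonaphthalene was added, then NaOH, and […] read at 450 nm. Mean ±SD of 3 experiments, each run in triplicate.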

[3] = molecular target: Toll-like receptor 1/2 (Mus musculus) (UniProt Q9QUN7+Q9EPQ1); assay: Inhibition of TLR1/TLR2 in Pam3CSK4-stimulated mouse RAW264.7 cells at 0.6 uM after 24 hrs; in short: as §1
[4] = molecular target: T2, Toll-like receptor 4 (Mus musculus) (UniProt Q9QUK6); assay: (§2) Inhibition of TLR4 in LPS-stimulated mouse RAW264.7 cells assessed as reduction of TNFalpha production after 24 hrs by ELISA
T2 sequence (whole entry): T1 sequence (Q9QUK6 whole entry)
In short: (§3)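 RAW 264.7 cells (5×10^5/well, 6-well plates) were treated with or without LPS and then with compound for 24 h. Culture supernatant was harvested and clarified, and TNF-α was measured by ELISA.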

Toll-like receptor 4 [5] = molecular target: T1, Toll-like receptor 4; assay: as §2; in short: as §3
[6] = molecular target: T2, Toll-like receptor 4 (Mus musculus); assay: (§4) Inhibition of TLR4 in LPS-stimulated mouse RAW264.7 cells assessed as reduction of IL1-beta production after 24 hrs by ELISA
In short: (§5)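 RAW 264.7 cells (5×10^5/well, 6-well plates) were treated with or without LPS and then with compound for 24 h. Cells were lysed and IL-1β was measured in the lysate by ELISA, normalized to total protein.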

Toll-like receptor 4 [7] = molecular target: T1, Toll-like receptor 4; assay: as §4; in short: as §5
[8] = molecular target: T3, Toll-like receptor 3 (Mus musculus) (UniProt Q99MB1); assay: Inhibition of TLR3 in poly(I:C)-stimulated mouse RAW264.7 cells at 0.6 uM after 24 hrs; in short: as §1
T3 sequence (whole entry): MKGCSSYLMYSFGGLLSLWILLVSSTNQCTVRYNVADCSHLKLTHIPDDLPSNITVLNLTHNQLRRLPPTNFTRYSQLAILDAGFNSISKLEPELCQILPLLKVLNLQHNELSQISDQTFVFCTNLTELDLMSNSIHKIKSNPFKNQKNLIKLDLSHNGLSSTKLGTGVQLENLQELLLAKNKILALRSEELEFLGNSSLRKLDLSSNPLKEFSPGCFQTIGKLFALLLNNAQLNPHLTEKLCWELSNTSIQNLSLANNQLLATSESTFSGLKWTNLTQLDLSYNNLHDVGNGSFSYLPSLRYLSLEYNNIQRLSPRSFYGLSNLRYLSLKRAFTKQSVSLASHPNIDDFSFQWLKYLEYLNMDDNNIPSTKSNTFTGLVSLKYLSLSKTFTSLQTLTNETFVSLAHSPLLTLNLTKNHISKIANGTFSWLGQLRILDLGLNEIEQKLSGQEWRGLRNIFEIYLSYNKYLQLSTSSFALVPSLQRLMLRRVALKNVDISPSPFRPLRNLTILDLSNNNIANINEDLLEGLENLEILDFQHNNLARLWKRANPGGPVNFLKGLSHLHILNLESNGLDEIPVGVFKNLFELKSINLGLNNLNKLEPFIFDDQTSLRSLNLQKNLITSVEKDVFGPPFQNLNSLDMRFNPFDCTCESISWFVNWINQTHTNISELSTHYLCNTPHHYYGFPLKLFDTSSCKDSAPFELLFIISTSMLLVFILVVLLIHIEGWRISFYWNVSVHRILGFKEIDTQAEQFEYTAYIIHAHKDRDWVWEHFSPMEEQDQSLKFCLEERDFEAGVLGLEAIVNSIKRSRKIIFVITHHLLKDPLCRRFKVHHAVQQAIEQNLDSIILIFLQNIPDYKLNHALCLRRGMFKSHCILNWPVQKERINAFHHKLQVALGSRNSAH

[9] = molecular target: T2, Toll-like receptor 4 (Mus musculus); assay: Inhibition of TLR4 in LPS-stimulated mouse BV2 cells assessed as reduction of NF-kappaB activation after 24 hrs by Dual-GLO luciferase assay; conditions: BV-2
In short: (§6)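 BV-2 cells stably carrying an NF-κB dual-luciferase reporter were kept in DMEM/10% FBS with puromycin (3 μg/mL) and seeded at 1×10^4/well. After 24 h the medium was switched to Opti-MEM/0.5% FBS. Compound was added, followed by LPS 200 ng/mL for 24 h. Read-out was the Firefly/Renilla luciferase ratio (Dual-Glo).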

RAW264.7 = assay: Cytotoxicity against mouse RAW264.7 cells assessed as cell viability up to 10 uM after 24 hrs by WST-1 assay; conditions: raw264.7, 24 h
In short: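 WST-1 viability assay: RAW 264.7 cells at 2×10^4 cells/well, cultured 24 h at 37°C, then moved to serum-free medium and treated with vehicle or compound (10 mM DMSO stocks) for 24 h. WST-1 reagent added for 30 min at 37°C; absorbance read at 490 nm.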

TLR2/TLR6 (Mus musculus) = TLR2/TLR6 (Mus musculus) (UniProt Q9QUN7+Q9EPW9); assay: Inhibition of TLR2/TLR6 in FSL1-stimulated mouse RAW264.7 cells at 0.6 uM after 24 hrs; in short: as §1
[10] = molecular target: T2, Toll-like receptor 4 (Mus musculus); assay: Inhibition of TLR4 in LPS-stimulated mouse BV2 cells assessed as reduction of NF-kappaB activation up to 10 uM after 24 hrs by Dual-GLO luciferase assay; conditions: BV-2; in short: as §6
[11] = molecular target: T2, Toll-like receptor 4 (Mus musculus); assay: Inhibition of TLR4 in LPS-stimulated mouse RAW264.7 cells assessed as reduction of TNFalpha production at 3 to 10 uM after 24 hrs by ELISA; in short: as §3
[12] = molecular target: T2, Toll-like receptor 4 (Mus musculus); assay: Inhibition of TLR4 in LPS-stimulated mouse RAW264.7 cells assessed as reduction of IL1-beta production at 3 to 10 uM after 24 hrs by ELISA; in short: as §5

Sequence of TLR7 and TLR8 (Mus musculus) (P58681 whole entry, looked up): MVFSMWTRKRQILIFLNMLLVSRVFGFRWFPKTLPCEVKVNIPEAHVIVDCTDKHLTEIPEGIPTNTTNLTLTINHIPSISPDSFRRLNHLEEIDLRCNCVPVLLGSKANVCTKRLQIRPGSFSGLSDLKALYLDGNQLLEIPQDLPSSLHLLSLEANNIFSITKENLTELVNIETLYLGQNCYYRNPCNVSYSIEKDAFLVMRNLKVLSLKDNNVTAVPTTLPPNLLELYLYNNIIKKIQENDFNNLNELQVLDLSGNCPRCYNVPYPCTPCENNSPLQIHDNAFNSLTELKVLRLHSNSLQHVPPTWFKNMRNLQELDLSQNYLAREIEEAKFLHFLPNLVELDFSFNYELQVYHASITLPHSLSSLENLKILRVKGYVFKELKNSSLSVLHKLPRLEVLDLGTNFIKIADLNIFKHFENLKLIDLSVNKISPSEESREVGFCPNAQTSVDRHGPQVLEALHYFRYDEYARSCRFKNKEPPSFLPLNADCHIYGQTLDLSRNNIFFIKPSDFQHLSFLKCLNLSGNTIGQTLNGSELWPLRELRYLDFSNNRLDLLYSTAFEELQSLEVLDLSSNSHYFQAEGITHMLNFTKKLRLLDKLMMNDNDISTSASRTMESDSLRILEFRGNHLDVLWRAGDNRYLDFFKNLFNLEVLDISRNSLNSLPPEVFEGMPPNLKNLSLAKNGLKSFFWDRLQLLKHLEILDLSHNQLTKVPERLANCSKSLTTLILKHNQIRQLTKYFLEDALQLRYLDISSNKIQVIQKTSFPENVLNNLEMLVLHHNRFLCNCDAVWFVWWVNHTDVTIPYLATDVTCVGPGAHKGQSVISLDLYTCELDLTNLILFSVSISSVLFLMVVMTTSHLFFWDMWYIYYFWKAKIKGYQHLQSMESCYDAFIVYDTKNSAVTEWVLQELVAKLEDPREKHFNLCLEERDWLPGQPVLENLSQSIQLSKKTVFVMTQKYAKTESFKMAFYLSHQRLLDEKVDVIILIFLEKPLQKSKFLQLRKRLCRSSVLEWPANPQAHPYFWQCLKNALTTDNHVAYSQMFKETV
Sequence of TLR7 and TLR8 (Mus musculus) (P58682 whole entry, looked up): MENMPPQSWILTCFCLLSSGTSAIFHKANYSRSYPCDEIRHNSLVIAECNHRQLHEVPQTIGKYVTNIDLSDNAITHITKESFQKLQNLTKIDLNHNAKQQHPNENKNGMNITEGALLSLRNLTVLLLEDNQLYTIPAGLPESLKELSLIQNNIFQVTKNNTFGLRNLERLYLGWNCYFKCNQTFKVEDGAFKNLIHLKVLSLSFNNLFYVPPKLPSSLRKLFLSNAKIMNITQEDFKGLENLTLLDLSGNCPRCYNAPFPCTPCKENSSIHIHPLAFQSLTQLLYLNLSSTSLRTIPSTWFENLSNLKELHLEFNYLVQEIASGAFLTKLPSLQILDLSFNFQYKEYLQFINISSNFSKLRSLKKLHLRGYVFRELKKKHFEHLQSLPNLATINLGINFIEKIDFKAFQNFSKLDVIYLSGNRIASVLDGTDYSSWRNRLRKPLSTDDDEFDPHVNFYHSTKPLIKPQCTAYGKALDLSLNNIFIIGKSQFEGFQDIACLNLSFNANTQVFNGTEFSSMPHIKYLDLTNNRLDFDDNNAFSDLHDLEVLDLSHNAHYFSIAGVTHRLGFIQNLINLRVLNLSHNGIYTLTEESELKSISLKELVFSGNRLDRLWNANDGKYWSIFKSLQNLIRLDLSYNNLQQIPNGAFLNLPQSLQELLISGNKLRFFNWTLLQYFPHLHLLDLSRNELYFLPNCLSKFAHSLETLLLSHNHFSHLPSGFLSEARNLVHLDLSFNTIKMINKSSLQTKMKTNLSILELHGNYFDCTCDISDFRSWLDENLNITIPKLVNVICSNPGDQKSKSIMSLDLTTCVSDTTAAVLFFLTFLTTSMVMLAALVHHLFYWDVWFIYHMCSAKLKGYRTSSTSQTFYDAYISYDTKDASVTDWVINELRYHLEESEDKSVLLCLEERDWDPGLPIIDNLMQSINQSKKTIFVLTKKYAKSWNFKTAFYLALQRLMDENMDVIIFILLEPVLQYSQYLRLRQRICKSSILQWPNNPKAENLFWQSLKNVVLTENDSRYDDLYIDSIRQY

| IC50 (Toll-like receptor 4 [1]) [nM] | SMILES | further results |
| --- | --- | --- |
| 820 | COC(=O)C(=Cc1ccc([N+](=O)[O-])cc1)C(=O)OC | – |
| 520 | O=C(O)C(=Cc1ccccc1[N+](=O)[O-])C(=O)O | – |
| 1540 | COC(=O)C(=Cc1ccc(Cl)cc1)C(=O)OC | – |
| 820 | COC(=O)C(=Cc1ccccc1Cl)C(=O)OC | – |
| 3720 | COC(=O)C(=Cc1cccc(OC)c1)C(=O)OC | – |
| 6000 | COc1cc(/C=C/C(=O)CC(=O)/C=C/c2ccc(O)c(OC)c2)ccc1O [CURCUMIN] | – |
| 1440 | COc1ccc(C=C(C(=O)O)C(=O)O)cc1 | – |
| > 100000 | COC(=O)C(Cc1ccccc1[N+](=O)[O-])C(=O)OC | inhibition [10]: inactive; inhibition [11]: inactive; inhibition [12]: inactive |
| 930 | O=C(O)C(=Cc1ccccc1)C(=O)O | – |

Continued, molecule first:

| SMILES | IC50 (Toll-like receptor 4 [1]) [nM] | further results |
| --- | --- | --- |
| COC(=O)C(=Cc1ccc(OC)cc1)C(=O)OC | 1240 | – |
| COC(=O)C(=Cc1ccc(OC)cc1OC)C(=O)OC | 820 | – |
| COC(=O)C(=Cc1cccc(F)c1)C(=O)OC | 2530 | – |
| COC(=O)C(=Cc1ccc(F)cc1)C(=O)OC | 710 | – |
| COC(=O)C(=Cc1ccccc1)C(=O)OC | 820 | – |
| COC(=O)C(=Cc1ccc(N(C)C)cc1)C(=O)OC | 3110 | – |
| O=C(O)C(=Cc1ccccc1F)C(=O)O | 410 | – |
| COC(=O)C(=Cc1ccc(C(=O)OC)cc1)C(=O)OC | 1330 | – |
| COC(=O)C(=Cc1ccccc1[N+](=O)[O-])C(=O)OC | 310 | inhibition [2]: inactive; inhibition [3]: inactive; inhibition [4]: Dose-dependent effect; IC50 (Toll-like receptor 4 [5]): 1540 nM; inhibition [6]: Dose-dependent effect; IC50 (Toll-like receptor 4 [7]): 420 nM; inhibition [8]: inactive; IC50 [9]: 5920 nM; inhibition [9]: Dose-dependent effect; Activity (RAW264.7): Non-toxic; inhibition (TLR2/TLR6 (Mus musculus)): Active |
| COC(=O)C(=Cc1cccc([N+](=O)[O-])c1)C(=O)OC | 2130 | – |
| COC(=O)C(=CC1CCCCC1)C(=O)OC | 78200 | – |
| COC(=O)C(=Cc1ccc(F)cc1F)C(=O)OC | 420 | – |
| COC(=O)C(=Cc1ccccc1OC)C(=O)OC | 740 | – |
| COC(=O)C(=Cc1ccccc1F)C(=O)OC | 330 | – |
| COC(=O)/C=C/c1ccccc1[N+](=O)[O-] | 4530 | – |
